Laboratory results taken from ChEMBL document CHEMBL4024762, “Discovery of N-(3-Carbamoyl-5,5,7,7-tetramethyl-5,7-dihydro-4H-thieno[2,3-c]pyran-2-yl)-lH-pyrazole-5-carboxamide (GLPG1837), a Novel Potentiator Which Can Open Class III Mutant Cystic Fibrosis Transmembrane Conductance Regulator (CFTR) Channels to a High Extent” (J Med Chem, 2018).

Key:
Format in all cases: cell-based
[1] = biological target: Cystic fibrosis transmembrane conductance regulator (Homo sapiens, UniProt P13569, G551D); experiment: (§1) Potentiation of CFTR G551D mutant (unknown origin) expressed in HEK293 cells incubated for 10 mins in presence of forskolin measured for 2 mins by YFP halide assay
In short: (§2)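 HEK293 cells transfected with the mutant CFTR (G551D, G178R, S549N or R117H) and YFP (H148Q/I152L/F47L), seeded directly after transfection, then 24 h at 37°C. Treated 10 min at room temperature with 10 µM forskolin plus potentiator. Fluorescence read for 2 min across addition of NaI buffer (375 mM NaI). Activity = 1-(F/F0).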

[2] = system: Cystic fibrosis transmembrane conductance regulator (Homo sapiens), P13569 [G551D]; experiment: as §1; parameters: concentration or dose not given beside the values; in short: as §2
[3] = system: Cystic fibrosis transmembrane conductance regulator (Homo sapiens), P13569 [F508del]; experiment: (§3) Potentiation of CFTR F508del mutant (unknown origin) expressed in human CFBE41o cells incubated for 10 mins in presence of forskolin measured for 7 secs by YFP halide assay; parameters: concentration or dose not given beside the values
In short: (§4)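 CFBE41o- cells (CF bronchial line) transduced by adenovirus with F508del CFTR and YFP (H148Q/I152L/F47L). Cells held 24 h at 27°C, then treated 10 min at room temperature with 10 µM forskolin plus potentiator. YFP fluorescence read for 7 s across addition of NaI buffer (137 mM NaI). Activity = 1-(F/F0).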

[4] = biological target: Cystic fibrosis transmembrane conductance regulator (Homo sapiens, UniProt P13569, F508DEL); experiment: as §3; in short: as §4
Cystic fibrosis transmembrane conductance regulator (Homo sapiens, UniProt P13569, F508DEL), sequence (P13569 as listed by the source): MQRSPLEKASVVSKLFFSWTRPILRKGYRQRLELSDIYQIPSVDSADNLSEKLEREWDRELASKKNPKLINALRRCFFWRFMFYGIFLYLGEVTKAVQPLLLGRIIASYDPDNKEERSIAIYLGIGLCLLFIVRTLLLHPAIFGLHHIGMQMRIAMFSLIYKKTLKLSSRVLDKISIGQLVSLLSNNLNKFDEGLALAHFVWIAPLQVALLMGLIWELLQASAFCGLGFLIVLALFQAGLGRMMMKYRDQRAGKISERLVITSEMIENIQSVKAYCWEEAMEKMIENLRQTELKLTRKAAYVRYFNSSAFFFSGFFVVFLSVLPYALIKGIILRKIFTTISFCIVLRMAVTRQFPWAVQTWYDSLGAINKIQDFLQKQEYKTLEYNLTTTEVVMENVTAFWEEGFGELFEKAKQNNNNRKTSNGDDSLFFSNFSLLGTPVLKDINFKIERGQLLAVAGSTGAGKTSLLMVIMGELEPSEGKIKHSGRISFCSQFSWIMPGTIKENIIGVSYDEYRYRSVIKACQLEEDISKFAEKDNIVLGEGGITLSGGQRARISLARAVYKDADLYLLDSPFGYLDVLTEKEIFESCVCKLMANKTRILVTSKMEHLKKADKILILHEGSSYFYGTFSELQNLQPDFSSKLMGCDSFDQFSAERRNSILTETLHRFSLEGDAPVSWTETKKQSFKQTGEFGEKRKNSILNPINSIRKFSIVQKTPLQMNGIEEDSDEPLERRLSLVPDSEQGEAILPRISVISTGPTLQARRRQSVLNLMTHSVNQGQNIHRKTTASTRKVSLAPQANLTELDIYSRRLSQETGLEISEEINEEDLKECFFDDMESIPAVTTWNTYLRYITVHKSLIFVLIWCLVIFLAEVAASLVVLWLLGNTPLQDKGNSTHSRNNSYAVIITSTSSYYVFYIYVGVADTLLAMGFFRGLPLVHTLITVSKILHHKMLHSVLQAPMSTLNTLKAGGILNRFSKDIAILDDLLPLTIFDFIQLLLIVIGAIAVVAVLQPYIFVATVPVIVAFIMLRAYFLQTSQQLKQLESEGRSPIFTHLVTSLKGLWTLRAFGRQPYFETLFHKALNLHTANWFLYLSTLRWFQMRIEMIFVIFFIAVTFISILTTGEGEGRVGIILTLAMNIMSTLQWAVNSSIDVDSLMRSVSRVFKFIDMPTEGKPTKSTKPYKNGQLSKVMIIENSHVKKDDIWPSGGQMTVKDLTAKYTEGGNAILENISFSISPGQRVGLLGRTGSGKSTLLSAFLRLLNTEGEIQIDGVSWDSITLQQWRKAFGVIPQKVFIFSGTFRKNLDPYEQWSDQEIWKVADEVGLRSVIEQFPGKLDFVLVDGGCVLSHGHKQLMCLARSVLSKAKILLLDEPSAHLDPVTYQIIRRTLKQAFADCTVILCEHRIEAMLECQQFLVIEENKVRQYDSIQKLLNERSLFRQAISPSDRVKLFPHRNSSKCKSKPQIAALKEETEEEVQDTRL

Cystic fibrosis transmembrane conductance regulator (Homo sapiens), P13569 [F508del], sequence (P13569 as listed by the source): as above
Cystic fibrosis transmembrane conductance regulator (Homo sapiens), P13569 [G551D], sequence (P13569 whole entry G551D): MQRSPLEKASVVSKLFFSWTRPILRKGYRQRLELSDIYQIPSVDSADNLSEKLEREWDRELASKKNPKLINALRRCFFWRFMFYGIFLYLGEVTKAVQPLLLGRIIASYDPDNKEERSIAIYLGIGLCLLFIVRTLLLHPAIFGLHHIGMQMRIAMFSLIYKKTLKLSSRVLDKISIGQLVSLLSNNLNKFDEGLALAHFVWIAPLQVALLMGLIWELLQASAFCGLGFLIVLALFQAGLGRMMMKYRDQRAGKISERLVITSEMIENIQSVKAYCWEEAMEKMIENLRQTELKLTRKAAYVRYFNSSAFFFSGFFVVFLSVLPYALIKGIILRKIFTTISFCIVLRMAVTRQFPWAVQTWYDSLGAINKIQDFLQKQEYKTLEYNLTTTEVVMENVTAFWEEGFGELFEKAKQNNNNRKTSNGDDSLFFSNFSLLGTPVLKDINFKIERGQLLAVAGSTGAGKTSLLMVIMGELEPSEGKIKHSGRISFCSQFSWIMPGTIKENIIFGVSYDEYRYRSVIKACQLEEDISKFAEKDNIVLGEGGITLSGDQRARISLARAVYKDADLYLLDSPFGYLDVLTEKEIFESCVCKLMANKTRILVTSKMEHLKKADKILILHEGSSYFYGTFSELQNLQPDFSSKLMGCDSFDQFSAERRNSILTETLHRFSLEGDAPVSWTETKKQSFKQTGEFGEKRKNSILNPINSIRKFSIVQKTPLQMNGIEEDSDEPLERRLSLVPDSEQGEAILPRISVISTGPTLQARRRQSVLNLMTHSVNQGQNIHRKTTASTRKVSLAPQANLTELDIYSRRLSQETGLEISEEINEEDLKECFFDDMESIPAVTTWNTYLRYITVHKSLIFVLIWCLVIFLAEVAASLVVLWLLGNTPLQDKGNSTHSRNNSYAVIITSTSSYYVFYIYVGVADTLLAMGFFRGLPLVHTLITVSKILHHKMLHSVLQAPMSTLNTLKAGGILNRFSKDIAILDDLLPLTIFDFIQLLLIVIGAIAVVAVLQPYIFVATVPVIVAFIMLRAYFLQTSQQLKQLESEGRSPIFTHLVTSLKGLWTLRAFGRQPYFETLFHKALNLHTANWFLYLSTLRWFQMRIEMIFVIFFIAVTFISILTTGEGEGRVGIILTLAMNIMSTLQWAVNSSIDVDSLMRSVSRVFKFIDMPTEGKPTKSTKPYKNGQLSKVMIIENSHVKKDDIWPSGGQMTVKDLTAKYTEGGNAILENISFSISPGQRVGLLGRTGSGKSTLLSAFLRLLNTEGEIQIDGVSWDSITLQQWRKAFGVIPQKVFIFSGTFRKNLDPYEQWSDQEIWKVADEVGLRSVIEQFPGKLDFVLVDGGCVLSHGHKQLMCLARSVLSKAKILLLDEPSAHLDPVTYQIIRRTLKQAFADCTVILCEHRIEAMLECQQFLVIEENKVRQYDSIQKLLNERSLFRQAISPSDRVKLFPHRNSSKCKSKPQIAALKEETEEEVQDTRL
Cystic fibrosis transmembrane conductance regulator (Homo sapiens, UniProt P13569, G551D), sequence (P13569 whole entry G551D): as above

Compound	EC50 [1]	Activity [2]	Activity [3]	EC50 [4]
CC1(C)Cc2c(sc(NC(=O)C3(CO)CC3)c2C(N)=O)C(C)(C)O1	1320 nM	57%	105%	15 nM
CC1(C)Cc2c(sc(NC(=O)c3ccccc3O)c2C(N)=O)CO1	490 nM	51%	93%	13 nM
CC1(C)Cc2c(sc(NC(=O)[C@@H](O)C(C)(C)C)c2C(N)=O)C(C)(C)O1	421 nM	50%	95%	2.7 nM
CC(C)(C)c1cc(C(C)(C)C)c(NC(=O)c2c[nH]c3ccccc3c2=O)cc1O [IVACAFTOR]	1300 nM	50%	100%	126 nM
CC1(C)Cc2c(sc(NC(=O)C(C)(C)CO)c2C(N)=O)C(C)(C)O1	–	–	–	75 nM
Cc1ccc(C(=O)Nc2sc3c(c2C(N)=O)CCOC3)s1	–	–	74%	778 nM
CC1Cc2c(sc(NC(=O)c3ccccc3O)c2C(N)=O)C(C)O1 (stereo unspecified)	236 nM	36%	98%	4 nM
CC1(C)Cc2c(sc(NC(=O)c3ccccc3O)c2C(N)=O)C(C)(C)O1	–	52%	111%	4 nM
CC1(C)Cc2c(sc(NC(=O)[C@H](O)C(C)(C)C)c2C(N)=O)C(C)(C)O1	–	31%	95%	127 nM

Results, then the molecule that gave them:

EC50 [1]	Activity [2]	Activity [3]	EC50 [4]	Compound
–	–	–	16 nM	CC1(C)Cc2c(sc(NC(=O)C(C)(C)O)c2C(N)=O)C(C)(C)O1
–	–	–	136 nM	CC1(C)Cc2c(sc(NC(=O)Cc3ccn[nH]3)c2C(N)=O)C(C)(C)O1
–	–	–	190 nM	CC1(C)Cc2c(sc(NC(=O)c3cccnc3O)c2C(N)=O)C(C)(C)O1
–	–	–	125 nM	CC1(C)Cc2c(sc(NC(=O)c3cn[nH]c3)c2C(N)=O)C(C)(C)O1
–	49%	107%	–	CC1(C)Cc2c(sc(NC(=O)c3cc(C(F)(F)F)n[nH]3)c2C(N)=O)C(C)(C)O1
–	–	–	467 nM	CC1(C)Cc2c(sc(NC(=O)c3nnc[nH]3)c2C(N)=O)C(C)(C)O1
